Screens as filed in PubChem.
Most compounds without a hit are left out; they make up all but 12% or so of the library.
Cl transport mod: KCC2 cotransporter modulators, thallium flux, primary screen, cell-based, HEK293 KCC2, FluoZin-2 fluorescence, MLSMR; Solute carrier family 12 member 5 (Homo sapiens), Q9H2X9; KCC2 cells, thallium flux FluoZin-2 fluorescence; B-score of Tl+ flux slope (higher = more flux/activation; lower = inhibition) at 10 µM; actives 2.2% (n = 190,000);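 active = thallium flux slope and its plate-corrected score both differing from the plate sample mean at a set confidence after two filtering rounds, in either direction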;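 note: slope of fluorescence scaled to starting intensity during 10 to 20 s after thallium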
Diaphorase inh: diaphorase inhibitors and chemical oxidizers, primary screen, counter-screen for diaphorase-coupled primary assays, biochemical, uHTS, resorufin fluorescence | actives 0.69% (n = 190,000) | inhibition, % at 20 µM | diaphorase resazurin-to-resorufin fluorescence, NADH, 16 min; bacterial (C. kluyveri) enzyme, not human;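 active = primary screen inhibition at 20 µM above a set limit, cut at about 50% in these data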;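 note: plate controls were DMSO with full reaction for no effect and wells lacking NADH for full effect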
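Test system: bacterial diaphorase enzyme (C. kluyveri); Quantity: 0.14 U/mL diaphorase, enzyme working solution; Times: reaction incubation of 16 min at room temperature; Measured by: fluorescence of resorufin formed from resazurin, Ex 544/Em 590 nm; Benchmarks: positive control minus NADH, DMSO neutral control.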
Diaphorase act: compounds boosting diaphorase resazurin reduction – biochemical, uHTS, resorufin fluorescence, counter-screen for diaphorase-coupled primary assays, primary screen. activation factor at 20 µM. actives 0.005% (n = 190,000). Diaphorase/resazurin coupled assay, 16 min; active compounds read high; 1 = vehicle wells, 0 = NADH-free wells;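 active = diaphorase activity raised at least twofold by the compound at 20 µM; inactive = activation factor below 2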
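test system = bacterial diaphorase enzyme (C. kluyveri) | quantity = enzyme 0.07 U/mL final | reagent = NADH substrate 0.114 mM plus resazurin dye 0.1 mM, final | incubation = 16 min enzyme reaction, ambient temperature | buffer or medium = HEPES pH 7.4 buffer with MgCl2 and Tween 20 | signal = fluorescence of resorufin, 544 nm excitation, 590 nm emission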
L major viab: Leishmania major promastigote growth inhibition, primary screen | Leishmania major promastigotes, resazurin fluorescence viability | inhibition, % at 10 µM | actives 9% (n = 200,000); in the data active = inhibition above about 50%;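 note: promastigotes grown with compound for 44 hours at 28 °C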
WT yeast gro inh: growth inhibition of WT strain, primary screen, mitochondrial fusion inhibitor project, WT and mutant strains, chemical genetic | AID 1362, 2008 | actives 2.1% (n = 190,000) | inhibition, % at 10 µM | mitochondrial fusion phenotypic screen; in the data active = inhibition above about 58%; tested in S. cerevisiae
ROMK mod: ROMK potassium channel modulators, primary screen, cell-based, thallium flux, MLSMR library; Tet-inducible ROMK, thallium flux fluorescence; actives lie on both sides; B-score at 10 µM; actives 2% (n = 130,000);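 active = signal ratio slope over the read window, or its plate-corrected B-score, at least 3 SD from the plate mean, either direction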;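 note: B-score of the F/F0 ratio slope over 7 to 12 s after thallium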
Target sequence (P48048 whole entry, looked up): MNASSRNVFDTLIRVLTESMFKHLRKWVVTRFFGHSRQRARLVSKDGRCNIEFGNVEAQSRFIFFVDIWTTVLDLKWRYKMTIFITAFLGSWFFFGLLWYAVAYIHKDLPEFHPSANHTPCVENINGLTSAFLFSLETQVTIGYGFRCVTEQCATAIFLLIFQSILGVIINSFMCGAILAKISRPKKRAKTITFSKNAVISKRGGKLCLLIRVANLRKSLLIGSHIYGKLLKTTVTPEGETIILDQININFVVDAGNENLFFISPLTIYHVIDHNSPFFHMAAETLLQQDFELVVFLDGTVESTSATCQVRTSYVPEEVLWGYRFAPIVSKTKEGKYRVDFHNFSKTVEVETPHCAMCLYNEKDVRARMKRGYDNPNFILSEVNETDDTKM
KCC2 secondary: KCC2 modulators in sodium-free buffer, confirmation, cell-based, HEK293 KCC2, thallium flux, secondary assay | shares compounds with Cl transport mod | FluoZin2 fluorescence; active compounds read high | normalised thallium flux (F/F0 slope) at 10 µM | actives 15% (n = 3,700) | AID 1713, 2009;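 active = thallium flux slope above the same plate's solvent-only control mean plus 3 SD; inconclusive = the two replicate wells disagree; inactive = no significant difference from solvent-only control wells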
KCC2 bumet counter: thallium flux persisting under bumetanide in KCC2 cells, confirmation, counter-screen for KCC2 modulator project, cell-based, HEK293 KCC2, FluoZin2, secondary assay 3; shares compounds with Cl transport mod; HEK293-KCC2 + bumetanide/ouabain; active compounds read high; normalized thallium flux at 10 µM; actives 49% (n = 3,700); AID 1714, 2009;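 active = thallium entry rate above the same plate's blocked-transporter control wells by more than 3 SD; inconclusive = the two repeat wells disagree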;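 note: raw slope of fluorescence over initial fluorescence between 10 and 20 s after thallium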
KCC2 sec2: KCC2 modulators without ouabain present, confirmation, cell-based, HEK293 KCC2, thallium flux, FluoZin2, secondary assay 2 | shares compounds with Cl transport mod | thallium flux FluoZin2 fluorescence; actives lie on both sides; F/F0 rise rate, 10–20 s post-thallium | normalized thallium flux at 10 µM | actives 23% (n = 3,700) | AID 1715, 2009;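 active = thallium flux slope more than 3 SD above or below the plate's solvent-only control mean, mostly below; inconclusive = the two repeat wells disagreed; inactive = no significant shift from solvent-only controls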;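 note: raw slope with 0.1% DMSO as baseline and bumetanide as block control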
HEK293 Tl flux: thallium flux modulation in parental HEK cells, confirmation, counter-screen for KCC2 modulator project, cell-based, counterscreen 1; thallium flux rate (normalised fluorescence) at 10 µM; shares compounds with Cl transport mod; actives 46% (n = 3,700); HEK293 parental cells, thallium flux FluoZin2, ouabain; baseline-ratio fluorescence slope, 10–20 s after thallium;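 active = thallium flux rate significantly above the same plate's solvent-only control wells, beyond their mean plus 3 SD; inconclusive = the two replicate wells gave conflicting results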
KCC2 ouabain: KCC2 inhibitors and activators, ouabain retest, confirmation, HEK-KCC2 cells | shares compounds with Cl transport mod | HEK293-KCC2, thallium flux FluoZin2 fluorescence; bidirectional: low = inhibitor, high = activator | raw Tl+ flux slope (below DMSO = inhibition, above = activation) at 10 µM | actives 48% (n = 3,700) | AID 1717, 2009;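 active = thallium flux slope beyond 3 SD from same-plate DMSO control mean in most replicates, usually higher, sometimes lower; inconclusive = repeat tests gave conflicting results; inactive = no significant difference from controls in most replicates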;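 note: slope of initial-normalized fluorescence between seconds 10 and 20 after thallium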
HEK293 Tl flux2: native HEK Tl+ uptake effects, second counter-screen – HEK cells, counterscreen 2, counter-screen for KCC2 modulator project, confirmation | shares compounds with Cl transport mod | HEK293 parental, thallium flux FluoZin-2 fluorescence slope | thallium flux slope at 10 µM | actives 33% (n = 3,700) | AID 1718, 2009;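 active = thallium flux slope above the same plate's solvent-control mean plus 3 SD in both duplicate wells; inconclusive = duplicate wells that disagreed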;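 note: run without ouabain in cells lacking the KCC2 cotransporter; slope of fluorescence scaled to its starting value between 10 and 20 s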
The depositor's hits bear a star; ? = inconclusive; . = no result shown.

SMILES	Cl transport mod	Diaphorase inh	Diaphorase act	L major viab	WT yeast gro inh	ROMK mod	KCC2 secondary	KCC2 bumet counter	KCC2 sec2	HEK293 Tl flux	KCC2 ouabain	HEK293 Tl flux2
Cc1nn(Cc2ccc([N+](=O)[O-])cc2)c(=O)n1-c1c(F)cccc1F	.	4	1	0	7	.	.	.	.	.	.	.
COc1ccc(C2=NN(CC(=O)NCc3ccco3)C(=O)CC2)cc1	-0.31	11	0.9	-2	8	0.85	.	.	.	.	.	.
COC(=O)c1sccc1OC(C)C(C)=O (centres undefined)	0.62	11	0.9	-4	-4	.	.	.	.	.	.	.
CC(=O)Nc1ccc(NC(=O)Nc2ccc3c(c2)N(C)C(=O)CS3)cc1	0.64	-8	1.1	2	-5	0.58	.	.	.	.	.	.
Cc1ccc(-c2ccc(/C=N/NC(N)=S)o2)cc1	5*	.	.	.	.	.	0.0062	0.012*	0.033	0.01*	?	?
O=c1[nH]c(=O)n(C2CCCO2)cc1Br (centres undefined)	3.9*	-1	1	-5	14	.	0.0087	0.0071	0.034	0.0078	0.021	0.01
C=CCn1c(CCNC(=O)c2ccc(Cl)c(Cl)c2)nnc1SCCOc1ccc(OC)cc1	-1.3	18	0.8	6	35	.	.	.	.	.	.	.
COc1ccc(Nc2cc(C)nc3ccccc23)cc1	1.3	16	0.8	86*	-8	-1.9	0.0098	0.008*	0.03	0.0073	0.021	0.011
O=C(O)CCCN(Cc1cccc(Br)c1)S(=O)(=O)c1ccc(Br)cc1	-5.5*	-4	1	4	-21	-0.81	0.0084	0.0062	0.029*	0.0037	0.012*	0.011
Cc1ccccc1Nc1nc(=O)c2cc([N+](=O)[O-])ccc2s1	4.2*	2	1	14	-5	.	0.0057	0.02*	0.036	0.016*	0.031*	0.016*
CCOc1ccccc1C(=O)NC1CC2CCCC(C1)N2Cc1nnnn1Cc1ccco1 (centres undefined)	-4*	16	0.8	36	0	-0.31	0.0062	0.0054	0.031	0.0059	?	0.0095
Cc1cc(-c2csc(NC(=O)c3ccc(C#N)cc3)n2)c(C)n1Cc1ccccc1	-0.39	26	0.7	2	-11	.	.	.	.	.	.	.
Cc1cc(C)n(-c2nc(SCC(=O)Nc3nccs3)c3c4c(sc3n2)COC(C)(C)C4)n1	4.4*	3	1	37	0	.	0.0096	0.022*	0.032	0.019*	0.026*	0.013*
